We go through seven compounds from publication PMC12188530 (RSC Advances, 2025).

≈ marks a conversion by molar mass, not a printed value. Structures can show the parent of a compound that is named as a salt.

Data set [1] has as its target T1, S. aureus ATCC 43300 Sortase A (Staphylococcus aureus, UniProt Q2FV99).
T1 sequence (Q2FV99 60-206): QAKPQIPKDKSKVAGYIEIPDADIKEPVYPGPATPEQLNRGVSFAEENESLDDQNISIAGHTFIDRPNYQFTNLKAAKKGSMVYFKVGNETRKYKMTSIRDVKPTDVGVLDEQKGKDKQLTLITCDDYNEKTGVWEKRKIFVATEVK
The data set is described as follows: Sortase A activity assay by FRET. It is filed as biochemical.

Data set [2] has as its system S. aureus ATCC 43300. The data set is described as follows: MIC and MBC by micro broth dilution. It is filed as cell-based, Staphylococcus aureus.
Data set [3] relates to S. aureus ATCC 43300. The data set is described as follows: Time-kill kinetics. The class given is cell-based, Staphylococcus aureus. The following applies: 2 × MIC; for re-growth of the bacteria: after 24 hours; for log reduction in CFU: within 2 to 4 hours. The method, boiled down: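 Culture grown to OD600 0.5 (5 × 10^8 CFU mL−1), then diluted 1000-fold in CA-MHB. Test compound added at 2 × MIC, with ciprofloxacin (2 × MIC) and untreated controls. Incubated at 37 °C with 200 rpm shaking and sampled at 0, 2, 4, 8, 12 and 24 h. Samples plated on MHA for 24 h at 37 °C, and CFU mL−1 determined. Run in triplicate.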

Data set [4] concerns S. aureus ATCC 43300 biofilm. The data set is described as follows: Biofilm growth inhibition assay. It is filed as cell-based, Staphylococcus aureus. The following applies: at MIC, 24 hours. The essentials: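 S. aureus grown in TSB at 37 °C for 24 h, then diluted 1:100 in TSB with 0.1% glucose. […] Planktonic cells removed, wells PBS-washed, dried 10 min and stained with 0.1% crystal violet (10 min, 25 °C). Stain solubilized in 33% acetic acid (30 min, RT, shaking) and read at A600. Percent inhibition calculated against untreated control, in triplicate with three biological replicates.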

A short description of data set [5]: Cytotoxicity assay. It is filed as cell-based. The following applies: human, HepG2 cells.
Data set [6] has as its target T2, Sortase A (Staphylococcus aureus, UniProt Q2FV99).
T2 sequence (Q2FV99 60-206): T1 sequence (Q2FV99 60-206)
The data set is described as follows: Fluorescence quenching assay. The class given is binding. The following applies: compounds 0 to 128 μg mL^−1.

Data set [7] has as its system S. aureus ATCC 43300 membrane potential. Put plainly: Membrane potential perturbation assay. The class given is cell-based, Staphylococcus aureus. The following applies: MIC and 2 × MIC. The essentials:
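Cells pelleted at 2400×g for 10 min and resuspended in PBS at OD600 1.0. DiOC2(3) added to 30 μM final. Cells mixed with test compound at MIC and 2 × MIC. CCCP served as positive control and untreated cells as negative control; n = 3, mean ± SD.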

In data set [8] the test system is S. aureus ATCC 43300. The data set is described as follows: Thigh infection in a neutropenic mouse. It is filed as in vivo. The following applies: BALB/C mice, group n = 4, 100 mg kg^−1 oral. The essentials: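 Female BALB/c mice, 6–8 weeks old, n = 4 per group, made neutropenic with cyclophosphamide i.p. (150 mg kg−1 on day −4, 100 mg kg−1 on day −1). Right thigh infected i.m. with 5 × 10^5 CFU per mouse. At 4 h, test compound given orally at 100 mg kg−1, alongside vancomycin 100 mg kg−1 oral and a sunflower oil vehicle group. At 24 h, thighs homogenized in PBS and CFU plated on MHA, in triplicate per mouse.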

Data set [9] concerns S. aureus ATCC 43300 invasion in macrophage (THP1). Put plainly: Macrophage invasion assay. It is filed as cell-based, Staphylococcus aureus. The following applies: THP1, MIC and 2 × MIC.
The mark [10] stands for this setting: Staphylococcus aureus, ATCC43300, 18 h.
[11] abbreviates: Staphylococcus aureus, ATCC43300, 18 h, S. aureus ATCC 43300, MHB, 37 °C, 18 hours.

As usually defined, the % inhibition is the relative decrease from the control value, in per cent. Broadly, the MBC is the lowest tested concentration that kills the bacteria rather than only halting them. Broadly, the MIC is the lowest concentration found to suppress growth. A lower MIC goes with inhibition by little substance. Usually inhibition stands for the change of the read-out against control, counted positive when it falls. Read a high inhibition as a response far below the control. As a reminder, the viability is a read-out of living cells in per cent, often relative to untreated cells.

Regarding `O.O=c1c(O)c(-c2ccc(O)c(O)c2)oc2cc(O)cc(O)c12` [Quercetin hydrate], the “% inhibition” value in data set [1] (concentration 128 μg mL^−1) was determined as 73%.

Take `c1ccc2c(c1)Sc1ccccc1N2CC1CN2CCC1CC2` (centres unmarked) [Mequitazine]: in data set [2] (setting [10]), the MBC is 128 µg/mL (≈ 397 µM) and it took 64 µg/mL (≈ 198 µM) to inhibit growth (MIC). In data set [3], the “log reduction in colony-forming units (CFU) from the initial inoculum” value (from here on “log reduction in colony-forming units”) was at least 3 log and the “time within which the bacteria were eliminated” value was 12 to 24 h. For the same compound, the biofilm growth inhibition in data set [4] worked out at 95%. In addition, the inhibition at 128 µg/mL in data set [1] was found to be 64%. Also, in [5], the viability at 24 h, 1 × MIC stood at 30%.

As to `CN(C)C(=O)C(CCN1CCC(O)(c2ccc(Cl)cc2)CC1)(c1ccccc1)c1ccccc1` [Loperamide hydrochloride], the MIC in data set [2] (S. aureus ATCC 43300, MHB, 37 °C, 18 hours) turned out to be 64 µg/mL. The MBC in data set [2] (setting [10]) came to 128 µg/mL. This compound also returned an MIC in data set [2] (setting [11]) of 32 µg/mL. In data set [3], the “log reduction in colony-forming units” value is at least 3 log, the “time within which the bacteria were eliminated” value is 8 to 12 h and the “re-growth of the bacteria” value is recorded as “re-growth of the bacteria was observed after 24 hours”. Besides, the “dose-dependent quenching of Sortase A fluorescence intensity” value in data set [6] is given as “except loperamide hydrochloride”. The same compound gave a biofilm growth inhibition in [4] of 95%. For the same compound, the “inhibitory activity against the enzyme (in words)” value in [1] (FRET assay) is given as “except loperamide hydrochloride”. In data set [5], this compound showed a viability at 24 h, 1 × MIC of 84%. In data set [7], the membrane potential disruption result was “significant reduction only at 2 × MIC”.

In turn, `CCOC(=O)C1=C(COCCN)NC(C)=C(C(=O)OC)C1c1ccccc1Cl` (centres unmarked) [Amlodipine besylate] registered an MBC in [2] (setting [10]) of 128 µg/mL. The compound further returned an MIC in data set [2] (setting [11]) of 64 µg/mL. Besides, in [3], the “log reduction in colony-forming units” value was at least 3 log and the “time within which the bacteria were eliminated” value was in the range of 4 to 24 h. Also, in [4], the biofilm growth inhibition turned out to be 40%. In addition, the inhibition at 128 µg/mL in [1] worked out at 57%. Further, the viability at 24 h, 1 × MIC in data set [5] stood at 60%.

With `CN(C)CCCN1c2ccccc2Sc2ccc(C(F)(F)F)cc21` [Triflupromazine hydrochloride], the MIC in [2] (setting [11]) came to 32 µg/mL. Besides, in data set [3], the “re-growth of the bacteria” value is recorded as “re-growth of the bacteria was observed after 24 hours” and the “log reduction in CFU” value is given as about 2 log. This compound came in with a biofilm growth inhibition in data set [4] of 19%. In [1], this compound had an inhibition at 128 µg/mL of 48%. Also, in data set [5], the viability at 24 h, 1 × MIC is 63%.

In data set [2] (setting [11]), `CN(C)CCCN1c2ccccc2Sc2ccc(Cl)cc21` [Chlorpromazine hydrochloride] yielded an MIC of 32 µg/mL. In data set [3], the “log reduction in colony-forming units” value is recorded as at least 3 log, the “time within which the bacteria were eliminated” value is 8 to 12 h and the “re-growth of the bacteria” value is on record as “re-growth of the bacteria was observed after 24 hours”. Also, in data set [4], the biofilm growth inhibition was 93%. In [1], this compound had an inhibition at 128 µg/mL of 49%. For the same compound, the viability at 24 h, 1 × MIC in data set [5] was 28%.

Regarding `CN1CCN(CCCN2c3ccccc3Sc3ccc(Cl)cc32)CC1` [Prochlorperazine dimaleate], 32 µg/mL was the least that counted as inhibitory in [2] (setting [11]) (MIC). Moreover, in [3], the “re-growth of the bacteria” value is recorded as “re-growth of the bacteria was observed after 24 hours” and the “log reduction in CFU” value is reported as about 2 log. In addition, the “death during the experiment” value in data set [8] was “One BALB/C died during the experiment”. This compound returned a biofilm growth inhibition in data set [4] of 67%. In data set [5], this compound yielded a viability at 24 h, 1 × MIC of 86% and a viability at 24 h, 2 × MIC of about 50%. Further, in data set [9], the “S. aureus ATCC 43300 invasion of macrophages” value is listed as “successfully reduced MRSA invasion of macrophages at 2 × MIC”.
